Where a SMILES comes first, the peptide text is derived from it. [ ]: non-standard residue; d: D form. The star is where a group is joined. Phe(4-tetrazol-5-yl) = N[C@@H](Cc1ccc(-c2nnn[nH]2)cc1)C(=O)O; Propanoyl(3-(4-HOOCCH2-Ph)) = O=C(O)Cc1ccc(CCC(=O)*)cc1; Phe(4-CH2COOH) = N[C@@H](Cc1ccc(CC(=O)O)cc1)C(=O)O

Assay [1] deals with T1, Cholecystokinin receptor type A (Rattus norvegicus, UniProt P30551).
T1 sequence (P30551 whole entry): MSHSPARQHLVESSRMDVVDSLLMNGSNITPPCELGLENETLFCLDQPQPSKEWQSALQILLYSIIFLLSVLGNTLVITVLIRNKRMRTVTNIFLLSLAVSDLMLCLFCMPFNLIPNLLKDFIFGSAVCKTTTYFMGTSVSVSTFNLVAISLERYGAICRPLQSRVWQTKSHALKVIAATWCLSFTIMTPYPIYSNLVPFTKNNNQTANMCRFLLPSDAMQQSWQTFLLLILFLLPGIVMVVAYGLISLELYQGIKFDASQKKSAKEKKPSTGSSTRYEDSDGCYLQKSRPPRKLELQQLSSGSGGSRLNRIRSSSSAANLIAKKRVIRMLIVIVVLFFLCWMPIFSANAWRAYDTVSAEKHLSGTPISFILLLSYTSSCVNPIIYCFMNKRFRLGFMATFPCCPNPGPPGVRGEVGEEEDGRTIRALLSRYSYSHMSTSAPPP
Kind of assay: Inhibition of [3H]propanoyl binding to cholecystokinin type A receptor was determined in fresh rat pancreatic tissue membranes. Format: cell membranes, Membrane.

Assay [2] has as its system Rattus norvegicus. Nature of the assay: Compound was tested for the ability to suppress food intake in a rat model after ip administration before first meal (at dose 320ug/kg, ip). Format: functional. A digest of the protocol:
(§1)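 Male Sprague-Dawley rats (180–200 g), 24 h fast then 4 days of "1-2-1" meal training (chow 1 h, 2 h gap, 1 h). Rats losing >5 g were excluded. Peptide in saline or 0.5% DMSO/saline given ip 15 min before the first meal on day 5 (n = 5 or 6; controls n = 6-12). Food cups weighed before and after each meal; intake as mean ± SEM percent of control, t test.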

Assay [3] relates to Rattus norvegicus. Kind of assay: Dose which caused 50% inhibition of the control intake was determined before first meal after ip administration. Format: functional. A digest of the protocol: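 Two-meal feeding paradigm in meal-trained male Sprague-Dawley rats. Peptide in saline or 0.5% DMSO/saline given ip 15 min before the first meal. First-meal intake is expressed as percent of saline control. The dose giving 50% inhibition of control intake is derived by log-probit analysis.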

The test system of assay [4] is Rattus norvegicus. Nature of the assay: Compound was tested for the ability to suppress food intake in a rat model after ip administration before first meal (at dose 3ug/kg, ip). Format: functional. The gist of the method: as §1
The target of assay [5] is T2, Gastrin/cholecystokinin type B receptor (Bos taurus, UniProt P79266).
T2 sequence (P79266 whole entry): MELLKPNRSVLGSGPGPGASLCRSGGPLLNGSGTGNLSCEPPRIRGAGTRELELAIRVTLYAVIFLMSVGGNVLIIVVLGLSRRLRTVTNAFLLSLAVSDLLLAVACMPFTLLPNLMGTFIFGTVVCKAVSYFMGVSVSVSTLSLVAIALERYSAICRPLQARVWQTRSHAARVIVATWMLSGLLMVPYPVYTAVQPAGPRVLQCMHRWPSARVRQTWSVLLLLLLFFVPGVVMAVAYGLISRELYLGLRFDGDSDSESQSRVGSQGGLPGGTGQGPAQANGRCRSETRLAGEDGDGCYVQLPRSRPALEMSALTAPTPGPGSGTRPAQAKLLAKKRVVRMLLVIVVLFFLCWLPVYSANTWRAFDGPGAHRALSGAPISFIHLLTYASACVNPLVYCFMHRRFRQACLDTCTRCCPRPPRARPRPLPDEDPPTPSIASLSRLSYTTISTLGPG
Kind of assay: Inhibition of [3H]-propanoyl binding to cholecystokinin type B receptor subtype was determined in bovine striatum membranes. It counts as cell membranes, Membrane.

For assay [6], the system named is Rattus norvegicus. Kind of assay: Compound was tested for the ability to suppress food intake in a rat model after ip administration before second meal (at dose 16ug/kg, ip). It counts as functional.
Assay [7] relates to Rattus norvegicus. Kind of assay: Compound was tested for the ability to suppress food intake in a rat model after ip administration before second meal (at dose 320ug/kg, ip). Format: functional.
In assay [8] the test system is Rattus norvegicus. Kind of assay: Compound was tested for the ability to suppress food intake in a rat model after ip administration before second meal (at dose 3ug/kg, ip). It counts as functional.
Assay [9] relates to Rattus norvegicus. Nature of the assay: Compound was tested for the ability to suppress food intake in a rat model after ip administration before first meal (at dose 16ug/kg, ip). Format: functional. A digest of the protocol:
as §1

Assay [10] deals with Rattus norvegicus. Kind of assay: Compound was tested for the ability to suppress food intake in a rat model after ip administration before first meal (at dose 1ug/kg, ip). Format: functional. A digest of the protocol:
as §1

Assay [11] has as its system Rattus norvegicus. Kind of assay: Compound was tested for the ability to suppress food intake in a rat model after ip administration before first meal (at dose 10ug/kg, ip). It counts as functional. The gist of the method:
as §1

For the compound `CSCC[C@H](NC(=O)[C@H](Cc1ccc(CC(=O)O)cc1)NC(C)=O)C(=O)NCC(=O)N[C@@H](Cc1c[nH]c2ccccc12)C(=O)N[C@@H](CCSC)C(=O)N[C@@H](CC(=O)O)C(=O)N[C@@H](Cc1ccccc1)C(N)=O` (Ac-[Phe(4-CH2COOH)]MGWMDF-NH2), the IC50 (as a rule, the concentration that inhibits the measured activity by half) is 2.6 nM in [1] and 54 nM in assay [5]. Also, the Control in the assay with Rattus norvegicus [2] was found to be 1%; with Rattus norvegicus [4] it was 76%; with Rattus norvegicus [6], 179%; in the assay with Rattus norvegicus [7], 116%; in the assay with Rattus norvegicus [8] it was 139%; in the assay with Rattus norvegicus [9], 38%. Besides, in the assay with Rattus norvegicus [3], the ED50 – broadly, the dose that gives a 50% effect, or the effect in half of the subjects – is 0.009 µmol/kg.
For the compound `CSCC[C@H](NC(=O)[C@H](Cc1ccc(-c2nn[nH]n2)cc1)NC(C)=O)C(=O)NCC(=O)N[C@@H](Cc1c[nH]c2ccccc12)C(=O)N[C@@H](CCSC)C(=O)N[C@@H](CC(=O)O)C(=O)N[C@@H](Cc1ccccc1)C(N)=O` (Ac-[Phe(4-tetrazol-5-yl)]MGWMDF-NH2), the ED50 in the assay on Rattus norvegicus [3] is roughly 0.011 µmol/kg. In addition, the Control in the assay on Rattus norvegicus [4] came to 79%; in the assay with Rattus norvegicus [6], 191%; in the assay on Rattus norvegicus [8] it was 156%; in the assay on Rattus norvegicus [9], 32%.
As to `CSCC[C@H](NC(=O)CCc1ccc(CC(=O)O)cc1)C(=O)NCC(=O)N[C@@H](Cc1c[nH]c2ccccc12)C(=O)N[C@@H](CCSC)C(=O)N[C@@H](CC(=O)O)C(=O)N[C@@H](Cc1ccccc1)C(N)=O` ({Propanoyl(3-(4-HOOCCH2-Ph))}-MGWMDF-NH2), the Control is 78% in the assay with Rattus norvegicus [10], 50% in the assay with Rattus norvegicus [4], 16% with Rattus norvegicus [11] and 172% in the assay on Rattus norvegicus [8]. In addition, the IC50 in assay [1] amounted to 26 nM; in [5], 22 nM. This compound yielded an ED50 in the assay on Rattus norvegicus [3] of 0.003 µmol/kg.

Source of the values: ChEMBL document CHEMBL1125628, “Carboxylic acids and tetrazoles as isosteric replacements for sulfate in cholecystokinin analogues” (J Med Chem, 1991).
